Values after ≈ are worked out from the molar mass of the structure shown.
Legend:
[1] = test system: Fusarium oxysporum f. sp. vasinfectum; experiment: Antifungal activity against Fusarium oxysporum f. sp. vasinfectum by MTT assay; assay type: functional
Summary of the method: (§1)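 MIC read visually on microtiter plates, then confirmed colorimetrically with MTT. Each well received RPMI 1640 carrying MTT at 5 mg/mL and was incubated 3 h at 37 °C. Medium was removed and the dye extracted with isopropanol containing 5% mol/L HCl for 30 min at room temperature with gentle agitation. OD read at 550 nm.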

[2] = test system: Pyricularia oryzae; experiment: Antifungal activity against Pyricularia oryzae by MTT assay; assay type: functional
[3] = test system: Alternaria alternata; experiment: Antifungal activity against Alternaria alternata by MTT assay; assay type: functional; summary of the method: as §1
[4] = test system: Cytospora mali; experiment: Antifungal activity against Valsa mali by MTT assay; assay type: functional; summary of the method: as §1
[5] = test system: Colletotrichum lagenaria; experiment: Antifungal activity against Colletotrichum lagenarium by MTT assay; assay type: functional; summary of the method: as §1
[6] = test system: Alternaria solani; experiment: Antifungal activity against Alternaria solani by MTT assay; assay type: functional; summary of the method: as §1
[7] = biological target: Urease (Canavalia ensiformis, UniProt P07374); experiment: Inhibition of jack bean urease
Summary of the method: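 Jack bean urease (4 U) preincubated with test compound (100 µg) for 2 h at room temperature; then 100 mM phosphate buffer pH 6.8 containing 500 mM urea and 0.002% phenol red added, incubated at room temperature; time for ammonium carbonate to raise pH from 6.8 to 7.7 read at 570 nm; IC50 determined; acetohydroxamic acid as positive control.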

Urease, sequence (P07374 whole entry): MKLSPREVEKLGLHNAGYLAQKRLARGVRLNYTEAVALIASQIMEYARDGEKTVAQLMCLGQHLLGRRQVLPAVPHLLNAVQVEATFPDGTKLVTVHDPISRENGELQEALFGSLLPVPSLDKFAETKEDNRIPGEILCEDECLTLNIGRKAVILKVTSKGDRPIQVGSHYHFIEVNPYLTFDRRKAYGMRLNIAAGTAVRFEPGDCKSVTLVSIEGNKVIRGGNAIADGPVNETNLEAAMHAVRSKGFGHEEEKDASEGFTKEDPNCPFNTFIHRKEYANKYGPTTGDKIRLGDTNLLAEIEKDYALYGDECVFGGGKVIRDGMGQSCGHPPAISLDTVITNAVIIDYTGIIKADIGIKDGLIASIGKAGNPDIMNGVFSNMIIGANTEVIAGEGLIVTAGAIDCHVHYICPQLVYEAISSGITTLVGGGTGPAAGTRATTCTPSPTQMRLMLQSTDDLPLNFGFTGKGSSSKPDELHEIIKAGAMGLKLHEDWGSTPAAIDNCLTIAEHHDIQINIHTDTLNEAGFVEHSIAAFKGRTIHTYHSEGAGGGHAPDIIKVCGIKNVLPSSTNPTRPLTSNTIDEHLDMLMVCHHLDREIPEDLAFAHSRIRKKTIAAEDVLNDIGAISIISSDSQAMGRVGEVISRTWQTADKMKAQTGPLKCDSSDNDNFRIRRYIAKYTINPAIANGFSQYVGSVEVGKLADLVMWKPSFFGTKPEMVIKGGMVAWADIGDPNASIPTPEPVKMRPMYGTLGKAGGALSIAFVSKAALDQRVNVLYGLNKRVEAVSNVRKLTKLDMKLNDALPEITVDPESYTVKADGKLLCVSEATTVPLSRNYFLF

Structure (SMILES): Oc1ccc([C@H]2Oc3cc(O)cc4c3[C@@H]2c2cc(O)cc3c2[C@@H](c2cc(O)cc5c2[C@@H]4[C@H](c2ccc(O)cc2)O5)[C@H](c2ccc(O)cc2)O3)cc1
- MIC [1]: 25.2 µg/mL (≈ 37.1 µM)
- MIC [2]: 6.25 µg/mL (≈ 9.21 µM)
- MIC [3]: > 50 µg/mL
- MIC [4]: > 50 µg/mL
- MIC [5]: 12.5 µg/mL (≈ 18.4 µM)
- MIC [6]: 3.12 µg/mL (≈ 4.6 µM)

Structure (SMILES): CC(=O)NO [ACETOHYDROXAMIC ACID]
- IC50 [7]: 17.3 µM

Structure (SMILES): O=C1C=C2O[C@@H](c3ccc(O)cc3)[C@H]3C2=C(C1=O)[C@H]1c2c(cc(O)cc2[C@@H]2c4c(cc(O)cc43)O[C@H]2c2ccc(O)cc2)O[C@@H]1c1ccc(O)cc1 [HOPEANOLIN]
- MIC [1]: 6.22 µg/mL (≈ 8.98 µM)
- MIC [2]: 0.1 µg/mL (≈ 0.144 µM)
- MIC [3]: 22.5 µg/mL (≈ 32.5 µM)
- MIC [4]: 1.55 µg/mL (≈ 2.24 µM)
- MIC [5]: 10.6 µg/mL (≈ 15.3 µM)
- MIC [6]: 1.56 µg/mL (≈ 2.25 µM)

Structure (SMILES): CC(=O)N1CCN(c2ccc(OCC3COC(Cn4ccnc4)(c4ccc(Cl)cc4Cl)O3)cc2)CC1 (stereo not drawn) [KETOCONAZOLE]
- MIC [1]: 2.21 µg/mL (≈ 4.16 µM)
- MIC [2]: 0.03 µg/mL (≈ 0.0565 µM)
- MIC [3]: 1.04 µg/mL (≈ 1.96 µM)
- MIC [4]: 0.51 µg/mL (≈ 0.96 µM)
- MIC [5]: 0.97 µg/mL (≈ 1.83 µM)
- MIC [6]: 0.83 µg/mL (≈ 1.56 µM)

Structure (SMILES): Oc1ccc([C@@H]2c3c(O)cc(O)cc3[C@@H]3c4c(cc(O)c5c4[C@@H]2[C@@H](c2ccc(O)cc2)[C@@H]5c2cc(O)cc(O)c2)O[C@H]3c2ccc(O)cc2)cc1 [PAUCIFLOROL A]
- MIC [1]: > 50 µg/mL
- MIC [2]: 11.5 µg/mL (≈ 16.9 µM)
- MIC [3]: 1.56 µg/mL (≈ 2.29 µM)
- MIC [4]: > 50 µg/mL
- MIC [5]: > 50 µg/mL
- MIC [6]: > 50 µg/mL

Structure (SMILES): O=C1c2cc(O)cc3oc(-c4ccc(O)cc4)c(c23)-c2cc(O)cc(O)c2C1c1ccc(O)cc1 (stereo not drawn) [SHOREAPHENOL]
- IC50 [7]: 127 µM
- MIC [1]: > 50 µg/mL
- MIC [2]: 27.3 µg/mL (≈ 58.5 µM)
- MIC [4]: 7.13 µg/mL (≈ 15.3 µM)
- MIC [5]: > 50 µg/mL
- MIC [6]: > 50 µg/mL

Structure (SMILES): Oc1ccc([C@@H]2c3c(O)cc(O)cc3[C@@H]3c4c(cc(O)c5c4[C@H]2[C@H](c2ccc(O)cc2)[C@H]5c2cc(O)cc(O)c2)O[C@H]3c2ccc(O)cc2)cc1 [VATICANOL A]
- MIC [1]: 12.7 µg/mL (≈ 18.7 µM)
- MIC [2]: 3.12 µg/mL (≈ 4.58 µM)
- MIC [3]: > 50 µg/mL
- MIC [4]: 20.1 µg/mL (≈ 29.5 µM)
- MIC [5]: > 50 µg/mL
- MIC [6]: 6.25 µg/mL (≈ 9.18 µM)

Structure (SMILES): Oc1ccc([C@@H]2c3cc(O)ccc3[C@@H]3c4c(O)cc(O)cc4[C@@H]2c2c(O)cc(O)c4c2[C@@H]3[C@@H](c2ccc(O)cc2)[C@@H]4c2cc(O)cc(O)c2)cc1 [VATICANOL G]
- MIC [1]: > 50 µg/mL
- MIC [2]: 0.78 µg/mL (≈ 1.15 µM)
- MIC [3]: > 50 µg/mL
- MIC [4]: > 50 µg/mL
- MIC [5]: > 50 µg/mL
- MIC [6]: 24.6 µg/mL (≈ 36.1 µM)
